Assay outcomes: PubChem BioAssay, The Scripps Research Institute Molecular Screening Center
This is a sample that favours compounds with a hit; in the whole collection about 2% have one here.
LEDGF integ inh = blocks HIV-1 LEDGF/p75-dependent DNA integration | inhibition, % at 3.7 µM | actives 0.64% (n = 370,000) | TR-FRET IN-LEDGF/p75 DNA integration, Eu/Cy5;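 active = inhibition above the screen-wide mean plus 3 SD, cut at about 13% in these data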;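 also: signal is the Cy5 over europium emission ratio at 671 and 618 nm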
ASAP1 inh = blocks human ASAP1-stimulated Arf1 GTP hydrolysis; actives 0.19% (n = 360,000); Q9ULH1; AID 624377; GDP FP detection; inhibition, % at 16.5 µM; in the data active = inhibition above about 25%
Target sequence (Q9ULH1 325-724 limits assumed): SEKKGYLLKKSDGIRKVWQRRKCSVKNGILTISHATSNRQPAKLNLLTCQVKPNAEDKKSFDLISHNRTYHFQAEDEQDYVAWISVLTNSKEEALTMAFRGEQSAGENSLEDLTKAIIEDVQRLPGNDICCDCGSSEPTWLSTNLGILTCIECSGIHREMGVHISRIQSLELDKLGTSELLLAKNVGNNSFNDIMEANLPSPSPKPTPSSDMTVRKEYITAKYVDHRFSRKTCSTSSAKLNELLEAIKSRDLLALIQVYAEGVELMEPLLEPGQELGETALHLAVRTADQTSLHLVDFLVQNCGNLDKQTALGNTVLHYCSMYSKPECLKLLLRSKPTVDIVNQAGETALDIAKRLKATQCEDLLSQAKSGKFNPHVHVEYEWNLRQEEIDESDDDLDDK
UHRF1 MBD2 ctr = human UHRF1 methylated DNA binding inhibitors; UHRF1 binding to methylated oligo, TR-FRET; Q96T88; actives 0.75% (n = 370,000); inhibition, % at 4.4 µM; in the data active = inhibition above about 21%;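 also: UHRF1 SRA domain binding a hemimethylated CpG hairpin DNA probe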
ARFGAP1 inh = inhibits rat ARF GTPase activating protein 1 | Q62848 | Arfgap1-stimulated ARF1 GTP hydrolysis, GDP FP detection | inhibition, % at 16.5 µM | actives 0.26% (n = 360,000) | AID 651572;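 active = inhibition above a per-plate limit, mean inhibition of low control wells plus 3 SD, cut at about 25% in these data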
Target sequence (Q62848 1-136 limits assumed): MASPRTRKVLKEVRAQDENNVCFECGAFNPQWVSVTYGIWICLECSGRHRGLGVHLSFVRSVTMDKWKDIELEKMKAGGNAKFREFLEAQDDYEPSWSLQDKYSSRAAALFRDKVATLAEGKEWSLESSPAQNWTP
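system = rat Arfgap1 catalytic domain, aa 1-136 | technique = FP, GDP Alexa 633 tracer displaced from anti-GDP antibody, 620/688 nm | compound = one concentration, 16.5 µM, DMSO 1.26% | medium = HEPES-based buffer, pH 7.5 | timing = compound-enzyme preincubation 20 min, reaction 120 min, detection 60 min, 25 °C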
TDP2 absorb = TDP2 (human) inhibition, absorbance primary screen; inhibition, % at 12.8 µM; actives 0.34% (n = 370,000); AID 720702; recombinant TDP2, T5PNP hydrolysis, p-nitrophenol absorbance 415 nm;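 active = inhibition above the mean of all tested compounds plus 3 SD, set per campaign, cut at about 25% in these data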
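Assay system: recombinant human TDP2 / Reagent: T5PNP substrate at 5 mM, a TopII-DNA adduct mimic / Measured by: epi absorbance from released p-nitrophenol / Evaluation: % inhibition relative to enzyme-containing and enzyme-free wells / Control set: enzyme-free and DMSO wells / Replicates: each compound tested once, singlicate / Schedule: enzyme reaction with compound for 2 h at 37 °C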
MBD2 DNA inh = MBD2-methylated oligo binding inhibition; Q9UBB5; TR-FRET, MBD2 binding to methylated oligonucleotide; inhibition, % at 4.4 µM; actives 0.31% (n = 370,000); AID 686964; in the data active = inhibition above about 13%
Each line names hits and unclear results; the compound was inactive in the other large screens.

COc1ccc(N2CCN(C(=O)CCS(=O)(=O)c3ccc(OC)cc3)CC2)cc1	none
C=CCN(C(=O)[C@@H](CCCC)[C@@H](O)c1ccc2ccccc2c1)c1ccccc1	none (no result: ASAP1 inh, ARFGAP1 inh)
CC(NC(=S)Nc1ccc([N+](=O)[O-])cc1)c1ccncc1 (centres undefined)	UHRF1 MBD2 ctr 46
COc1ccc(-n2c(SCc3cccc4ccccc34)nnc2-c2ccccc2)cc1	none (no result: ASAP1 inh, ARFGAP1 inh)
O=C(CCc1ccccc1)N[C@H]1[C@@H](OC(=O)c2ccco2)CCC[C@@]12C(=O)N(Cc1ccccc1)c1ccccc12	none (no result: ASAP1 inh, ARFGAP1 inh)
CCOC(=O)[C@@]12CN(C(=O)OC(C)(C)C)CC=C1N(Cc1ccc(OC)cc1)C(=O)[C@H]2CC(=O)N1CCCC1	none (no result: ASAP1 inh, ARFGAP1 inh)
O=C(CN[C@@H](Cc1c[nH]c2ccccc12)C(=O)NCCc1c[nH]c2ccccc12)NC1CCCCC1	none (no result: ASAP1 inh, ARFGAP1 inh)
CCc1cc(-c2nnn(CCC3COCCO3)c2CC)cc(CC)c1-c1cn(Cc2ccc3ccccc3c2)nn1 (centres undefined)	UHRF1 MBD2 ctr 65.4
COc1cc(C(=O)NNC(=O)c2ccc(NC(=O)C(C)(C)C)cc2)cc(OC)c1OC	UHRF1 MBD2 ctr 32.2
CCOC(=O)CCNC(=O)Nc1ccc2nc(C)n(Cc3ccc(Cl)cc3)c(=O)c2c1	none
Cc1cc(C(=O)NNC(=O)/C=C/c2ccco2)c(C)o1	LEDGF integ inh 53, UHRF1 MBD2 ctr 29
N#Cc1ccc(/C=C2\CC3(OC(=O)c4ccccc4)CCCN2C3)cc1 (centres undefined)	none (no result: ASAP1 inh, ARFGAP1 inh)
N#C/C(=N/Nc1ccc(OC(F)(F)F)cc1)C(N)=S	UHRF1 MBD2 ctr 31
CCOc1ccc2[nH]c3c(NCCc4ccc(OC)c(OC)c4)ncnc3c2c1	UHRF1 MBD2 ctr 45.2
Clc1ccc2c(SCC3CO3)c3ccccc3nc2c1 (centres undefined)	UHRF1 MBD2 ctr 71.5
CC1CN(S(=O)(=O)c2ccc(C(=O)Nc3ccc(S(=O)(=O)Nc4ncccn4)cc3)cc2)CC(C)O1 (centres undefined)	UHRF1 MBD2 ctr 36
CCN(Cc1cn(Cc2ccccc2)nn1)S(=O)(=O)c1ccccc1Br	none (no result: ASAP1 inh, ARFGAP1 inh)
COc1cc(-c2cccc([C@H]3[C@@H]4C=CC[C@@H](C)[C@@H]4C(=O)N3Cc3ccccc3)c2)cc(OC)c1OC	UHRF1 MBD2 ctr 45.5
O=S1(=O)CC(N2CCN(Cc3ccccc3F)CC2)CN1Cc1cn(Cc2ccc(C(F)(F)F)cc2)nn1 (centres undefined)	UHRF1 MBD2 ctr 21.0
COc1ccccc1S(=O)(=O)N(C)C[C@H]1OCc2cnnn2CCCC(=O)N([C@H](C)CO)C[C@@H]1C	none
O=C(O)c1ccc2c(c1)[C@@H]1C=CC[C@@H]1[C@H](c1ccccn1)N2	LEDGF integ inh 94.8, UHRF1 MBD2 ctr 97.9, TDP2 absorb 25.8, MBD2 DNA inh 90.6
CC1=NN(c2ccccc2)C(=O)/C1=C\c1ccc(Oc2ccc([N+](=O)[O-])cc2[N+](=O)[O-])cc1	LEDGF integ inh 31, ARFGAP1 inh 25, TDP2 absorb 78, MBD2 DNA inh 15
Cc1ccc(-c2nc3ncccn3c2NC(=O)c2ccc(F)cc2)cc1	none (no result: ASAP1 inh, ARFGAP1 inh)
CC(=O)Nc1ccc(S(=O)(=O)Nc2ccc(N3CCOCC3)cc2)cc1	none
CC1(C)C2CCC1(CS(=O)(=O)N1CCOCC1)C(=O)C2 (centres undefined)	none
COc1ccc(CN2CC(C(=O)NCCCN3CCN(C)CC3)CC2=O)cc1 (centres undefined)	MBD2 DNA inh 17.9
CC(=O)Nc1ccc2oc(-c3ccccc3)nc2c1	UHRF1 MBD2 ctr 23
CC12CCC(C(=O)N(CC(O)CN3CCN(Cc4ccccc4)CC3)C1=O)C2(C)C (centres undefined)	UHRF1 MBD2 ctr 24.1
Cc1ccc(CNCc2cccnc2)s1	UHRF1 MBD2 ctr 26
CCOC(=O)c1ccc(N2CSC3=C(C#N)C(c4ccc(OC)cc4OC)CC(=O)N3C2)cc1 (centres undefined)	none
Cc1ccc(NC(=O)COc2ccc3oc4c(c3c2)CCCC4)nc1	UHRF1 MBD2 ctr 26
O=C1CS/C(=N\N=C\c2ccccc2Cl)N1CC1CC1	UHRF1 MBD2 ctr 24.7
CC(=O)Nc1ccc(S(=O)(=O)Nc2cccc(-c3csc(C)n3)c2)cc1	none
COc1cc(/C=N/NC(=O)CC2C(=O)NN=C2C)ccc1O (centres undefined)	LEDGF integ inh 74.2
Cc1ccc(S(=O)(=O)N2CCOCC2)cc1NC(=O)CNCc1ccccn1	UHRF1 MBD2 ctr 27.2
CC(NC(=O)CN(C)Cc1ccc(Br)cc1)c1ccccc1 (centres undefined)	none
COc1cccc(C#Cc2ccc3c(c2)O[C@@H](CN(C)C(=O)c2ccccn2)[C@@H](C)CN([C@H](C)CO)S3(=O)=O)c1	UHRF1 MBD2 ctr 22.2
CCOc1ccccc1C(=O)NCC(=O)NNC(=O)c1cccs1	UHRF1 MBD2 ctr 21.2
CCOc1ccc(OCC(=O)Nc2ccc(N3CCCCC3)cc2)cc1	none
CC1CN(S(=O)(=O)c2cccc(C(=O)NCc3ccccn3)c2)CC(C)O1 (centres undefined)	UHRF1 MBD2 ctr 28
Cc1[nH]n(S(=O)(=O)c2ccccc2)c(=O)c1N=Nc1cccc(Cl)c1	UHRF1 MBD2 ctr 33.6
O=C(NC1CCCCN(Cc2cccc(Cl)c2)C1=O)C1CCCCC1 (centres undefined)	none (no result: ASAP1 inh, ARFGAP1 inh)
N#C/C(=C/c1ccc(N2CCCCC2)o1)C(=O)Nc1ccc(Cl)cc1	UHRF1 MBD2 ctr 54.2
COC(=O)[C@]12C[C@H](CC(=O)NCc3cccc(C(F)(F)F)c3)C(=O)N(Cc3ccco3)C1=C[C@H](C(C)C)O[C@@H]2C1CC1	none (no result: ASAP1 inh, ARFGAP1 inh)
O=C(NC(=S)NC1CCSC1=O)c1cccs1 (centres undefined)	UHRF1 MBD2 ctr 49.7
COc1cc(/C=N/NC(=O)c2cc(-c3ccccc3)nc3ccccc23)ccc1O	none
Cc1sc2ncnc(N3CCC(C(=O)Nc4ccc(Cl)c(Cl)c4)CC3)c2c1C	none
O=C1c2ccccc2C(=O)c2[nH]c(=O)[nH]c21	TDP2 absorb 38
CC1=NN(c2ccccc2C)C(=O)C1	TDP2 absorb 50.7
O=C(COC(=O)C1CCN(S(=O)(=O)c2ccccc2)CC1)NC(=O)c1ccc(OC(F)F)cc1	UHRF1 MBD2 ctr 26
O=C(CN1CCN(S(=O)(=O)c2ccc(Br)cc2)CC1)c1ccc(O)c(O)c1	LEDGF integ inh 42.0
CCOC(=O)c1oc2ccccc2c1NC(=O)C(C)(C)C	UHRF1 MBD2 ctr 52.3
COC(=O)C[C@@H]1CC[C@H]2[C@H](COc3ccc(NC(=O)C4CCC4)cc3C(=O)N2C)O1	none (no result: ASAP1 inh, ARFGAP1 inh)
Cc1ccc(S(=O)(=O)N2CCC(C(=O)OCC(=O)NCCc3ccccc3)CC2)cc1C	UHRF1 MBD2 ctr 40
CCOC(=O)C1=C(C)N(C)C(C)=C(C(=O)OCC)C1c1ccc(Cl)cc1	UHRF1 MBD2 ctr 26
O=C(Nc1ccc(F)cc1)OCc1cn(Cc2ccc(C(F)(F)F)cc2)nn1	none (no result: ASAP1 inh, ARFGAP1 inh)
CC[C@@]1(C(=O)OC)N[C@H](CN(C)C(=O)Nc2ccc(C(F)(F)F)cc2)[C@@H]2C(=O)N(C)C(=O)[C@@H]21	UHRF1 MBD2 ctr 22
N#Cc1c(F)cccc1N1CCOCC1	UHRF1 MBD2 ctr 53
